According to article PMC9597438 (Journal of Ginseng Research, 2022):

How the values were obtained:
Hep3B cells = experiment: Cytotoxic; assay type: cell-based, human; conditions: 24 h, concentrations as high as 30 μM
In short: (§1)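 Hep3B cells in DMEM/10% FBS (5×10^4/well) adhered for 12 h under normoxia. They were exposed for 24 h to final 0.3, 1, 3, 10 and 30 µM, triplicate wells per level. MTT was added for 4 h in the dark, formazan was dissolved in DMSO with 10 min shaking, and absorbance was read at 492 nm. Mean ± SD, n = 3.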

HeLa cells [1] = experiment: Apoptosis assay; assay type: cell-based, human
In short: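 HeLa cells (5×10^5/well) adhered for 24 h, then were exposed to 3, 10 or 30 µM for 24 h per methods; the legend gives 12 h under hypoxia. Cells were washed twice in PBS and taken into binding buffer (10 mM HEPES pH 7.4, 140 mM NaCl, 2.5 mM CaCl₂). They were stained with Annexin V-FITC and 2 µg/mL propidium iodide, 15 min, 37 °C, dark, then read by flow cytometry.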

HeLa cells [2] = experiment: Colony formation assay; assay type: cell-based, human; conditions: HeLa cells, 3, 10, 30 μM, 10 days
In short: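 HeLa cells (1×10^3/well, 6-well) were plated for 12 h and given fresh medium with 3, 10 or 30 µM. They grew 10 days until colonies were visible, then were fixed in 10% formaldehyde, stained with 1% crystal violet, washed in PBS and air-dried.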

[3] = test system: HIF-1β expression in HeLa cells; experiment: Western blotting of HIF-1β in HeLa cells; assay type: cell-based, human; conditions: hypoxia, 12 h, whole-cell lysates
In short: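 HeLa cells were held 12 h under normoxia or hypoxia (1% O₂) at the indicated concentrations. Whole-cell lysates were run on SDS-PAGE, transferred to PVDF and blocked in 5% milk. Anti-HIF-1β ran overnight at 4 °C, secondary 2 h, chemiluminescent detection. Three independent experiments.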

[4] = test system: VEGF protein expression in HeLa cells; experiment: Western blotting of VEGF in HeLa cells; assay type: cell-based, human; conditions: hypoxia, 12 h
In short: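 After 12 h incubation under normoxia or hypoxia (1% O₂) at the indicated concentrations, HeLa cell protein was quantified by BCA and separated by SDS-PAGE onto PVDF. Blots were blocked in 5% milk and probed for VEGF overnight at 4 °C, then secondary 2 h, with chemiluminescent detection. Three independent experiments.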

[5] = test system: cleaved caspase-3 expression in HeLa cells; experiment: Western blotting of cleaved caspase-3 in HeLa cells; assay type: cell-based, human; conditions: HeLa cells, 3, 10, 30 μM, 12 h, concentration-dependent
In short: (§2)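 HeLa cells were treated with or without 3, 10 or 30 µM for 12 h. Whole-cell extracts were separated by SDS-PAGE, transferred to PVDF and blocked in 5% nonfat milk. Blots were probed overnight at 4 °C for the named protein (Bax, Bcl-2, MMP-9 or cleaved caspase-3), then secondary for 2 h, with chemiluminescent detection. Three independent experiments.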

[6] = test system: Bcl-2 expression in HeLa cells; experiment: Western blotting of Bcl-2 in HeLa cells; assay type: cell-based, human; conditions: HeLa cells, 3, 10, 30 μM, 12 h, vs control group
In short: as §2

[7] = test system: MMP-9 expression in HeLa cells; experiment: Western blotting of MMP-9 in HeLa cells; assay type: cell-based, human; conditions: 10 μM, 12 h
In short: as §2

HeLa cells [8] = experiment: EdU labeling and immunofluorescence; assay type: cell-based, human; conditions: HeLa cells, 3, 10, 30 μM, 12 h
In short: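 HeLa cells (5×10^4/well) were plated for 24 h and treated with 3, 10 or 30 µM for 12 h. EdU was pulsed for 1 h. Cells were fixed in 4% paraformaldehyde for 30 min, permeabilised in 0.5% Triton X-100 for 10 min and reacted in 1× Apollo cocktail for 30 min. Nuclei were counterstained with Hoechst 33342 and imaged by fluorescence microscopy.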

[9] = test system: HIF-1α protein expression in HeLa cells; experiment: Western blotting of HIF-1α in HeLa cells; assay type: cell-based, human; conditions: 1% O2, 12 h, 3, 10, 30 μM, nuclear extract
In short: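 HeLa cells were held 12 h under normoxia or hypoxia (1% O₂) with 3, 10 or 30 µM. Nuclear extracts were quantified by BCA, and 30 µg per lane was resolved by SDS-PAGE and transferred to PVDF. Membranes were blocked in 5% nonfat milk, probed with anti-HIF-1α overnight at 4 °C, then secondary for 2 h, and detected by chemiluminescence. Three independent experiments.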

[10] = test system: Bax expression in HeLa cells; experiment: Western blotting of Bax in HeLa cells; assay type: cell-based, human; conditions: HeLa cells, 3, 10, 30 μM, 12 h, vs control group
In short: as §2

HeLa cells [11] = experiment: Cell migration assay; assay type: cell-based, human; conditions: 3, 10, 30 μM, 12 h, vs control group
In short: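 Scratch assay: HeLa cells (1×10^5/well) adhered for 24 h, were scratched with a sterile pipette tip, washed three times in PBS and switched to serum-free medium. Cells got 3, 10 or 30 µM for 12 h. The same fields were imaged at 200×, and migration was scored as final versus initial gap width.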

[12] = test system: HeLa cervical cancer xenograft; experiment: In vivo antitumor activity, HeLa cervical cancer xenograft; parameters: species or system athymic Nu/Nu nude mice; conditions: nude mice with HeLa tumors, ip, vs control, p < 0.001
[13] = test system: nuclear accumulation of HIF-1α in HeLa cells; experiment: Immunofluorescence staining of HIF-1α; assay type: cell-based, human; conditions: 1% O2, 12 h, 30 μM
In short: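 HeLa cells (1×10^4/well) adhered for 24 h and were held under normoxia or hypoxia (1% O₂) for 12 h with or without 30 µM. Processing: 4% paraformaldehyde at room temperature for 30 min, 0.2% Triton X-100, 5% BSA block for 30 min. Anti-HIF-1α ran overnight at 4 °C, secondary 30 min at room temperature, DAPI 30 min. Imaged by fluorescence microscopy at 400×.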

[14] = test system: HIF-1α transcriptional activity in Hep3B cells; experiment: HRE luciferase reporter assay; assay type: cell-based, human
In short: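 Hep3B cells at 60–80% confluence were transfected with an HRE-luciferase plasmid (legend adds pRL-CMV) using Lipofectamine 2000 for 24 h. They were reseeded at 5×10^4/well for 24 h, then treated under hypoxia (1% O₂, 5% CO₂, 94% N₂, 37 °C) at final 0.3–30 µM, triplicate wells. Treatment ran 12–16 h per methods, 24 h per legend. Cells were lysed 1 h and luminescence read.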

HeLa cells [15] = experiment: Transwell invasion assay; assay type: cell-based, human; conditions: HeLa cells, 3, 10, 30 μM, vs control
In short: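 Matrigel-coated Transwell inserts were loaded with HeLa cells pretreated with or without 3, 10 or 30 µM, in serum-free DMEM in the upper chamber; the legend gives 12 h exposure. The lower chamber held DMEM with 10% FBS. After 24 h invasion at 37 °C, cells on the lower side were fixed in 4% paraformaldehyde, stained with 0.1% crystal violet and photographed at 200×.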

Cytotoxic = assay type: cell-based, human; conditions: human, Hep3B cells
In short: as §1

| SMILES | cell viability (MTT) (Hep3B cells) | percentage of total apoptotic (early and late) cells (HeLa cells [1]; 3 μM) | percentage of total apoptotic (early and late) cells (HeLa cells [1]; 10 μM) | percentage of total apoptotic (early and late) cells (HeLa cells [1]; 30 μM) | colony formation of cells (HeLa cells [2]) | expression level of HIF-1β [3] | VEGF protein expression levels [4] | expression levels of cleaved caspase-3 [5] | levels of Bcl-2 [6] | expression levels of MMP-9 [7] | number of EdU-positive cells (HeLa cells [8]) | HIF-1α protein content [9] | expression levels of Bax [10] | migration of HeLa cells (scratch assay) (HeLa cells [11]) | tumor volume [12] | HIF-1α expression in the nucleus [13] | transcriptional activity of HIF-1α (HRE-mediated reporter gene expression) ([14]; hypoxia (1% oxygen), from 0.3 μM upward) | efficacy (HIF-1α transcription inhibition) relative to 20(R)-panaxotriol ([14]; ratio of IC50 values) | number of tumor cells that crossed the transwell chamber (invasion) (HeLa cells [15]) | IC50 at 24 h (Cytotoxic) |
| --- | --- | --- | --- | --- | --- | --- | --- | --- | --- | --- | --- | --- | --- | --- | --- | --- | --- | --- | --- | --- |
| CC(C)(C)OC(=O)NCC(=O)OC1CCC2(C)C(C(O)CC3(C)C2CC(O)C2C(C4(C)CCCC(C)(C)O4)CCC23C)C1(C)C (centres unmarked) [A11, 6,12-dihydroxy-4,4,8,10,14-pentamethyl-17-(2,6,6-trimethyltetrahydro-2H-pyran-2-yl)hexadecahydro-1H-cyclopenta[a]phenanthren-3-yl (tert-butoxycarbonyl)glycinate] | no adverse effects on cell viability | 5.2% | 14.0% | 24.2% | apparently inhibited | almost no influence | dose-dependent decrease | significantly increased | decreased | significantly reduced | concentration-dependently suppressed | dose-dependently reduced | increased | decreased | significantly inhibit | not detected | dose-dependent inhibited | more than 100 times | significantly reduced | – |
| CC1(C)CCCC(C)(C2CCC3(C)C2C(O)CC2C4(C)CCC(OC(=O)[C@@H](N)Cc5c[nH]c6ccccc56)C(C)(C)C4C(O)CC23C)O1 (some centres unmarked) [A13, 6,12-dihydroxy-4,4,8,10,14-pentamethyl-17-(2,6,6-trimethyltetrahydro-2H-pyran-2-yl)hexadecahydro-1H-cyclopenta[a]phenanthren-3-yl tryptophanate] | – | – | – | – | – | – | – | – | – | – | – | – | – | – | – | – | – | – | – | 6.99 µM |
